Activity calls are given as the source filed them. The calls are words filed in the database; no cut-off is given here.
Assays:
[1] = system: Influenza A virus; assay: Antiviral activity against Influenza A virus (A/udorn/307/1972 H3N2) infected in MDCK cells assessed as reduction in viral RNA titer at 4 uM after 48 hrs by RT-qPCR analysis; format: functional, organism-based
Method in brief: (§1)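 Infection was the same: MDCK, Ud virus at moi 0.001 PFU/cell, 1 h adsorption, then compound at 4 or 8 μM in 1% DMSO medium. Supernatant was sampled at 24, 36 and 48 h. Neuraminidase-segment vRNA was reverse transcribed in duplicate (forward primer 1.25 μM, 12 h, 37 C), then amplified by probe qPCR in duplicate (primers 0.8 μM, probe 0.24 μM, 50 cycles). Results were normalized to the start of infection.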

[2] = system: Influenza A virus; assay: Antiviral activity against Influenza A virus (A/udorn/307/1972 H3N2) infected in MDCK cells assessed as inhibition of viral replication at 4 uM after 48 hrs by hemagglutination assay; format: functional, organism-based
Method in brief: (§2)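 MDCK cells infected with Ud virus at moi 0.001 PFU/cell. After 1 h adsorption, compound was added at 4 or 8 μM in medium containing 1% DMSO. Medium aliquots were taken at 24, 36 and 48 h and assayed for hemagglutinin (HA) titre. Infected cells without inhibitor served as the control.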

[3] = system: Influenza A virus; assay: Antiviral activity against Influenza A virus (A/udorn/307/1972 H3N2) infected in MDCK cells assessed as reduction in viral RNA titer at 8 uM after 24 to 48 hrs by RT-qPCR analysis; format: functional, organism-based; method in brief: as §1
[4] = system: Influenza A virus; assay: Antiviral activity against Influenza A virus (A/udorn/307/1972 H3N2) infected in MDCK cells assessed as inhibition of viral replication at 8 uM after 24 to 48 hrs by hemagglutination assay; format: functional, organism-based; method in brief: as §2
[5] = system: Influenza A virus; assay: Antiviral activity against Influenza A virus (A/udorn/307/1972 H3N2) infected in MDCK cells assessed as reduction in viral RNA titer at 4 uM after 36 to 48 hrs by RT-qPCR analysis; format: functional, organism-based; method in brief: as §1
[6] = system: Influenza A virus; assay: Antiviral activity against Influenza A virus (A/udorn/307/1972 H3N2) infected in MDCK cells assessed as inhibition of viral replication at 4 uM after 36 to 48 hrs by hemagglutination assay; format: functional, organism-based; method in brief: as §2
[7] = system: Influenza A virus; assay: Antiviral activity against Influenza A virus (A/udorn/307/1972 H3N2) infected in MDCK cells assessed as reduction in viral RNA titer at 4 uM after 36 hrs by RT-qPCR analysis; format: functional, organism-based; method in brief: as §1
[8] = system: Influenza A virus; assay: Antiviral activity against Influenza A virus (A/udorn/307/1972 H3N2) infected in MDCK cells assessed as inhibition of viral replication at 4 uM after 36 hrs by hemagglutination assay; format: functional, organism-based; method in brief: as §2
[9] = system: Influenza A virus; assay: Antiviral activity against Influenza A virus (A/udorn/307/1972 H3N2) infected in MDCK cells assessed as reduction in viral RNA titer at 4 to 8 uM after 24 hrs by RT-qPCR analysis; format: functional, organism-based; method in brief: as §1
[10] = system: Influenza A virus; assay: Antiviral activity against Influenza A virus (A/udorn/307/1972 H3N2) infected in MDCK cells assessed as inhibition of viral replication at 4 to 8 uM after 24 hrs by hemagglutination assay; format: functional, organism-based; method in brief: as §2
[11] = system: MDCK; assay: Cytotoxicity against MDCK cells infected with Influenza A virus (A/udorn/307/1972 H3N2) at 4 uM after 24 to 48 hrs by CellTiter-Glo cell viability assay; format: cell-based, Canis lupus familiaris; conditions: dog
Method in brief: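 CellTiter-Glo ATP luminescence was measured in MDCK cells infected with Ud virus at low multiplicity, with or without 4 μM compound. Cells were lysed at several times over the 48 h infection.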

[12] = system: Influenza A virus; assay: Antiviral activity against Influenza A virus (A/udorn/307/1972 H3N2) infected in MDCK cells assessed as reduction in viral RNA titer up to 6.5 hrs by RT-qPCR analysis; format: functional, organism-based
[13] = system: Influenza A virus; assay: Antiviral activity against Influenza A virus (A/udorn/307/1972 H3N2) infected in MDCK cells assessed as reduction in viral RNA titer at 4 to 8 uM after 24 to 48 hrs by RT-qPCR analysis relative to control; format: functional; method in brief: as §1
[14] = system: Influenza A virus; assay: Antiviral activity against Influenza A virus (A/udorn/307/1972 H3N2) infected in MDCK cells assessed as inhibition of viral replication at 4 to 8 uM after 24 to 48 hrs by hemagglutination assay; format: functional, organism-based; method in brief: as §2

Question: `CCC/C(=N\NC(=O)c1cc2ccccc2cc1O)c1ccc2c(c1)CCCC2` was tested. Which inhibition [1] did it give?
Answer: Its inhibition is “inactive”.

Question: What about the inhibition [2] of the same compound?
Answer: Its inhibition is “inactive”.

Question: What about the inhibition [3] of the same compound?
Answer: The inhibition was “Active”.

Question: What about the inhibition [4] of the same compound?
Answer: Its inhibition is “Active”.

Question: For `O=C(N/N=C(/c1ccc2c(c1)CCCC2)C1CC1)c1cc2ccccc2cc1O`, which inhibition [3] is on record?
Answer: Its inhibition is “Active”.

Question: What about the inhibition [4] of the same compound?
Answer: The inhibition was “Active”.

Question: How did the inhibition [5] turn out when `O=C(N/N=C(/c1ccc2c(c1)CCCC2)C1CCCCC1)c1cc2ccccc2cc1O` was run?
Answer: The inhibition was “Active”.

Question: What about the inhibition [6] of the same compound?
Answer: The inhibition was “Active”.

Question: What about the inhibition [7] of the same compound?
Answer: Its inhibition is “Active”.

Question: And the inhibition [8]?
Answer: Its inhibition is “Active”.

Question: What about the inhibition [4] of the same compound?
Answer: Its inhibition is “Active”.

Question: Which results are given for `CN(C)CCC/C(=N\NC(=O)c1cc2ccccc2cc1O)c1ccc2c(c1)CCCC2`?
Answer: inhibition [5]: inactive; inhibition [6]: inactive; inhibition [3]: Active; inhibition [4]: Active

Question: What does the source list for `O=C(N/N=C(/c1ccc2c(c1)CCCC2)C1CCCC1)c1cc2ccccc2cc1O`?
Answer: inhibition [5]: Active; inhibition [6]: Active; inhibition [3]: Active; inhibition [4]: Active

Question: For `CC(C)/C(=N\NC(=O)c1cc2ccccc2cc1O)c1ccc2c(c1)CCCC2`, which inhibition [9] is on record?
Answer: The inhibition was “Active”.

Question: And the inhibition [10]?
Answer: Its inhibition is “Active”.

Question: For `CC/C(=N\NC(=O)c1cc2ccccc2cc1O)c1ccc2c(c1)CCCC2`, which inhibition [9] is on record?
Answer: Its inhibition is “Active”.

Question: What about the inhibition [10] of the same compound?
Answer: Its inhibition is “Active”.

Question: And the inhibition [3]?
Answer: The inhibition was “Active”.

Question: And the inhibition [4]?
Answer: The inhibition was “Active”.

Question: Which results are given for `O=C(N/N=C(\c1ccccc1)c1ccc2c(c1)CCCC2)c1cc2ccccc2cc1O`?
Answer: Activity [11]: Non-toxic; inhibition [12]: Active; fold change (FC) [13]: 1000; inhibition [14]: Active

Question: What does the source list for `O=C(N/N=C(\CCCCl)c1ccc2c(c1)CCCC2)c1cc2ccccc2cc1O`?
Answer: inhibition [5]: inactive; inhibition [6]: inactive; inhibition [3]: Active; inhibition [4]: Active

Reference: ChEMBL document CHEMBL3098119, “Exploring naphthyl-carbohydrazides as inhibitors of influenza A viruses” (Eur J Med Chem, 2014)
